Laboratory results reported in ChEMBL document CHEMBL4480458, “Synthesis and Anti-inflammatory Evaluation of ( R)-, ( S)-, and (±)-Sanjuanolide Isolated from Dalea frutescens” (J Nat Prod, 2019).
Active and inactive are the calls of the source. The calls are words filed in the database; no cut-off is given here.

What was measured:
Type in all cases: functional, cell-based
RAW264.7 [1] = experiment: Antiinflammatory activity in mouse RAW264.7 cells assessed as inhibition of LPS-induced […] mRNA expression pretreated for 30 mins followed by LPS-stimulation and measured after 24 hrs by trizol reagent based qRT-PCR analysis
Method in brief: (§1)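 RAW 264.7 macrophages were grown in DMEM with 10% FBS and penicillin/streptomycin at 37 °C, 5% CO2. Cells were plated at 7.0 × 10^5/plate and incubated overnight, then pretreated 30 min with compound at 2.5 or 10 μM before LPS at 1.0 μg/mL for 24 h. Total RNA was extracted and qPCR was run, with each gene normalized to β-actin. Values are % of LPS control, mean ± SEM of three independent experiments, Student's t test.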

RAW264.7 [2] = experiment: Antiinflammatory activity in mouse RAW264.7 cells assessed as inhibition of LPS-induced IL1beta mRNA expression pretreated for 30 mins followed by LPS-stimulation and measured after 24 hrs by trizol reagent based qRT-PCR analysis; method in brief: as §1
RAW264.7 [3] = experiment: Antiinflammatory activity in mouse RAW264.7 cells assessed as inhibition of LPS-induced COX2 mRNA expression pretreated for 30 mins followed by LPS-stimulation and measured after 24 hrs by trizol reagent based qRT-PCR analysis; method in brief: as §1
RAW264.7 [4] = experiment: Antiinflammatory activity in mouse RAW264.7 cells assessed as inhibition of LPS-induced TNFalpha production pretreated for 30 mins followed by LPS-stimulation and measured after 24 hrs by ELISA
Method in brief: (§2)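 RAW 264.7 cells were seeded at 400 000 per well in DMEM and held for 24 h at 37 °C, 5% CO2. They were pretreated 30 min with vehicle or compound at 1, 2.5, 5 or 10 μM, then stimulated with LPS at 0.5 μg/mL for 24 h. Supernatant cytokine was measured by ELISA. IC50 was taken from the concentration series, and significance was tested against LPS vehicle.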

RAW264.7 [5] = experiment: Antiinflammatory activity in mouse RAW264.7 cells assessed as inhibition of LPS-induced IL-6 production pretreated for 30 mins followed by LPS-stimulation and measured after 24 hrs by ELISA; method in brief: as §2
RAW264.7 [6] = experiment: Antiinflammatory activity in mouse RAW264.7 cells assessed as inhibition of LPS-induced IL-6 mRNA expression pretreated for 30 mins followed by LPS-stimulation and measured after 24 hrs by trizol reagent based qRT-PCR analysis; method in brief: as §1
RAW264.7 [7] = experiment: Antiinflammatory activity in mouse RAW264.7 cells assessed as inhibition of LPS-induced TNFalpha mRNA expression pretreated for 30 mins followed by LPS-stimulation and measured after 24 hrs by trizol reagent based qRT-PCR analysis; method in brief: as §1
RAW264.7 [8] = experiment: Antiinflammatory activity in mouse RAW264.7 cells assessed as inhibition of LPS-induced ICAM1 mRNA expression pretreated for 30 mins followed by LPS-stimulation and measured after 24 hrs by trizol reagent based qRT-PCR analysis; method in brief: as §1

C=C(C)C(O)Cc1c(O)ccc(C(=O)/C=C/c2ccccc2)c1O (racemic)
inhibition (RAW264.7 [1]): Active
inhibition (RAW264.7 [2]): Active
inhibition (RAW264.7 [3]): Active
IC50 (RAW264.7 [4]): 1600 nM
IC50 (RAW264.7 [5]): 1100 nM
inhibition (RAW264.7 [6]): Active
inhibition (RAW264.7 [7]): Active
inhibition (RAW264.7 [8]): Active

C=C(C)[C@H](O)Cc1c(O)ccc(C(=O)/C=C/c2ccccc2)c1O
inhibition (RAW264.7 [1]): Active
inhibition (RAW264.7 [2]): Active
inhibition (RAW264.7 [3]): Active
IC50 (RAW264.7 [4]): 1200 nM
IC50 (RAW264.7 [5]): 1100 nM
inhibition (RAW264.7 [6]): Active
inhibition (RAW264.7 [7]): Active
inhibition (RAW264.7 [8]): Active

C=C(C)[C@@H](O)Cc1c(O)ccc(C(=O)/C=C/c2ccccc2)c1O
inhibition (RAW264.7 [4]): inactive
inhibition (RAW264.7 [5]): inactive
